Assay results published in ChEMBL document CHEMBL1240422, “Design, synthesis and biological evaluation of 3,5-diaryl-isoxazoline/isoxazole-pyrrolobenzodiazepine conjugates as potential anticancer agents” (2010).
The source made the active and inactive calls. The calls are words filed in the database; no cut-off is given here.

Tests used:
[1] = system: K562; experiment: Anticancer activity against human K562 cells after 48 hrs by SRB assay; assay type: functional; settings: K562, 48 h
[2] = system: MOLT-4; experiment: Anticancer activity against human MOLT4 cells after 48 hrs by SRB assay; assay type: functional; settings: MOLT-4, 48 h
[3] = system: RPMI-8226; experiment: Anticancer activity against human RPMI8226 cells after 48 hrs by SRB assay; assay type: functional; settings: RPMI-8226, 48 h
[4] = system: SR; experiment: Anticancer activity against human SR cells after 48 hrs by SRB assay; assay type: functional
[5] = system: EKVX; experiment: Anticancer activity against human EKVX cells after 48 hrs by SRB assay; assay type: functional
[6] = system: HOP-62; experiment: Anticancer activity against human HOP62 cells after 48 hrs by SRB assay; assay type: functional; settings: HOP-62, 48 h
Procedure, shortened: (§1)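 Grown in RPMI 1640 with 10% FBS and 2 mM L-glutamine at 37 °C, 5% CO2. Seeded at densities set by doubling time, then preincubated 24 h. Continuous 48 h drug exposure at four concentrations (0.1, 1, 10, 100), triplicate wells. Fixed with cold TCA (final 10%) at 4 °C, 60 min. Stained with 0.4% SRB in 1% acetic acid, eluted with 10 mM Tris base, read at 540/690 nm. Percent growth versus control wells.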

[7] = system: HOP-92; experiment: Anticancer activity against human HOP92 cells after 48 hrs by SRB assay; assay type: functional; settings: HOP-92, 48 h
[8] = system: NCI-H23; experiment: Anticancer activity against human NCI-H23 cells after 48 hrs by SRB assay; assay type: functional; settings: NCI-H23, 48 h
[9] = system: NCI-H322M; experiment: Anticancer activity against human NCI-H322M cells after 48 hrs by SRB assay; assay type: functional
[10] = system: NCI-H460; experiment: Anticancer activity against human NCI-H460 cells after 48 hrs by SRB assay; assay type: functional; settings: NCI-H460, 48 h
[11] = system: COLO 205; experiment: Anticancer activity against human COLO205 cells after 48 hrs by SRB assay; assay type: functional; settings: COLO 205, 48 h; procedure, shortened: as §1
[12] = system: HCC 2998; experiment: Anticancer activity against human HCC2998 cells after 48 hrs by SRB assay; assay type: functional; settings: HCC 2998, 48 h
[13] = system: HT-29; experiment: Anticancer activity against human HT-29 cells after 48 hrs by SRB assay; assay type: functional; settings: HT-29, 48 h
[14] = system: SW-620; experiment: Anticancer activity against human SW620 cells after 48 hrs by SRB assay; assay type: functional; settings: SW-620, 48 h
[15] = system: SF-268; experiment: Anticancer activity against human SF268 cells after 48 hrs by SRB assay; assay type: functional; settings: SF-268, 48 h
[16] = system: SF-539; experiment: Anticancer activity against human SF539 cells after 48 hrs by SRB assay; assay type: functional; settings: SF-539, 48 h
[17] = system: U-251; experiment: Anticancer activity against human U251 cells after 48 hrs by SRB assay; assay type: functional; settings: U-251, 48 h
[18] = system: Malme-3M; experiment: Anticancer activity against human MALME-3M cells after 48 hrs by SRB assay; assay type: functional
[19] = system: M14; experiment: Anticancer activity against human M14 cells after 48 hrs by SRB assay; assay type: functional; settings: M14, 48 h
[20] = system: SK-MEL-2; experiment: Anticancer activity against human SK-MEL-2 cells after 48 hrs by SRB assay; assay type: functional; settings: SK-MEL-2, 48 h
[21] = system: IGROV-1; experiment: Anticancer activity against human IGROV1 cells after 48 hrs by SRB assay; assay type: functional; settings: IGROV-1, 48 h
[22] = system: OVCAR-5; experiment: Anticancer activity against human OVCAR5 cells after 48 hrs by SRB assay; assay type: functional; settings: OVCAR-5, 48 h
[23] = system: OVCAR-8; experiment: Anticancer activity against human OVCAR8 cells after 48 hrs by SRB assay; assay type: functional; settings: OVCAR-8, 48 h
[24] = system: SK-OV-3; experiment: Anticancer activity against human SKOV3 cells after 48 hrs by SRB assay; assay type: functional; settings: SK-OV-3, 48 h
[25] = system: 786-0; experiment: Anticancer activity against human 786-0 cells after 48 hrs by SRB assay; assay type: functional; settings: 786-0, 48 h
[26] = system: A498; experiment: Anticancer activity against human A498 cells after 48 hrs by SRB assay; assay type: functional; settings: A498, 48 h
[27] = system: ACHN; experiment: Anticancer activity against human ACHN cells after 48 hrs by SRB assay; assay type: functional
[28] = system: CAKI-1; experiment: Anticancer activity against human Caki1 cells after 48 hrs by SRB assay; assay type: functional; settings: CAKI-1, 48 h
[29] = system: RXF 393; experiment: Anticancer activity against human […] cells after 48 hrs by SRB assay; assay type: functional; settings: RXF 393, 48 h
[30] = system: TK-10; experiment: Anticancer activity against human TK10 cells after 48 hrs by SRB assay; assay type: functional; settings: TK-10, 48 h
[31] = system: UO-31; experiment: Anticancer activity against human UO31 cells after 48 hrs by SRB assay; assay type: functional; settings: UO-31, 48 h
[32] = system: MDA-MB-231; experiment: Anticancer activity against human MDA-MB-231 cells after 48 hrs by SRB assay; assay type: functional; settings: MDA-MB-231, 48 h
[33] = Anticancer activity against human Hs 578T cells after 48 hrs by SRB assay; assay type: functional
[34] = system: MDA-MB-435; experiment: Anticancer activity against human MDA-MB-435 cells after 48 hrs by SRB assay; assay type: functional; settings: MDA-MB-435, 48 h
[35] = system: BT-549; experiment: Anticancer activity against human BT549 cells after 48 hrs by SRB assay; assay type: functional; settings: BT-549, 48 h
[36] = system: T47D; experiment: Anticancer activity against human T47D cells after 48 hrs by SRB assay; assay type: functional
[37] = system: MDA-MB-468; experiment: Anticancer activity against human MDA-MB-468 cells after 48 hrs by SRB assay; assay type: functional; settings: MDA-MB-468, 48 h
[38] = system: SK-MEL-5; experiment: Anticancer activity against human SK-MEL-5 cells after 48 hrs by SRB assay; assay type: functional; settings: SK-MEL-5, 48 h
[39] = system: UACC-257; experiment: Anticancer activity against human UACC257 cells after 48 hrs by SRB assay; assay type: functional; settings: UACC-257, 48 h
[40] = system: A-375; experiment: Cell cycle arrest in human A375 cells assessed as accumulation at G0/G1 phase at 4 uM after 24 hrs using propidium iodide staining by FACS; assay type: functional
Procedure, shortened: (§2)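 Treated A375 cells (24 h) were harvested with trypsin-EDTA and fixed in ice-cold 70% ethanol (4 °C, 30 min). After a PBS wash, they were incubated with 1 mg/mL RNase A (37 °C, 30 min) and stained with propidium iodide solution containing trisodium citrate and Triton X-100. DNA content was measured by flow cytometry on 20,000 events. Controls were DMSO-treated.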

[41] = system: A-375; experiment: Cell cycle arrest in human A375 cells assessed as accumulation at S phase at 4 uM after 24 hrs using propidium iodide staining by FACS; assay type: functional; procedure, shortened: as §2
[42] = system: A-375; experiment: Cell cycle arrest in human A375 cells assessed as accumulation at G2/M phase at 4 uM after 24 hrs using propidium iodide staining by FACS; assay type: functional; procedure, shortened: as §2
[43] = system: A-375; experiment: Induction of apoptosis in human A375 cells assessed as caspase3 activation at 4 uM after 24 hrs by fluorimetry; assay type: functional, cell-based
Procedure, shortened: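 Caspase-3 activity was measured by a fluorometric assay on lysates of treated and untreated A375 cells.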

COc1ccc(C2=NOC(c3cc(OC)c(OC)c(OC)c3)C2)cc1OCCCCOc1cc2c(cc1OC)C(=O)N1CCC[C@H]1C=N2 (stereo partly drawn) showed a GI50 [1] of 120 nM, a GI50 [2] of 200 nM and a GI50 [3] of 240 nM. It also gave a GI50 [4] of 140 nM, a GI50 [5] of 460 nM and a GI50 [6] of 270 nM. The GI50 [7] was 310 nM, the GI50 [8] was 270 nM and the GI50 [9] was 340 nM. For the same compound, the GI50 [10] was 210 nM, the GI50 [11] was 210 nM and the GI50 [12] was 190 nM. It also gave a GI50 [13] of 360 nM, a GI50 [14] of 230 nM and a GI50 [15] of 340 nM. It also gave a GI50 [16] of 220 nM, a GI50 [17] of 300 nM and a GI50 [18] of 210 nM. For the same compound, the GI50 [19] was 180 nM, the GI50 [20] was 230 nM and the GI50 [21] was 240 nM. For the same compound, the GI50 [22] was 420 nM, the GI50 [23] was 370 nM and the GI50 [24] was 470 nM. For the same compound, the GI50 [25] was 280 nM, the GI50 [26] was 180 nM and the GI50 [27] was 280 nM. The GI50 [28] was 250 nM, the GI50 [29] was 210 nM and the GI50 [30] was 280 nM. For the same compound, the GI50 [31] was 290 nM, the GI50 [32] was 190 nM and the GI50 [33] was 160 nM. The GI50 [34] was 170 nM, the GI50 [35] was 90 nM and the GI50 [36] was 280 nM. For the same compound, the GI50 [37] was 220 nM, the GI50 [38] was 160 nM and the GI50 [39] was 270 nM. It also gave an Activity [40] of 95.2%, an Activity [41] of 3.52% and an Activity [42] of 1.23%. For the same compound, the Activity [43] was “Active”.
